Results taken from ChEMBL document CHEMBL5543124, “Lead Compound Development of SRC-3 Inhibitors with Improved Pharmacokinetic Properties and Anticancer Efficacy” (J Med Chem, 2024).
Calls of active or inactive are those of the source. The calls are words filed in the database; no cut-off is given here.

Key:
[1] = Oral bioavailability in CD-1 mouse at 10 mg/kg administration measured upto 48 hrs by LC-MS/MS analysis; assay type: ADME, organism-based; settings: in vivo
[2] = test system: MCF7; experiment: Cytotoxicity against human MCF7 cells assessed as inhibition of cell growth incubated for 72 hrs by MTT assay; assay type: functional, cell-based; settings: MCF7, 72 h
[3] = target: 5-hydroxytryptamine receptor 2B (Homo sapiens, UniProt P41595); experiment: Antagonist activity at HTR2B (unknown origin) by calcium flux assay; assay type: toxicity
Procedure, shortened: (§1)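 Tested in a commercial off-target safety screening panel of 78 targets. Values reported as RC50, taken as IC50 except for agonist mode, where RC50 is EC50.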

[4] = test system: PANC-1; experiment: Cytotoxicity against […] SRC-3.2 knockdown human PANC-1 cells assessed as inhibition of cell growth incubated for 72 hrs by MTT assay; assay type: functional, cell-based; settings: PANC-1, 72 h
Procedure, shortened: (§2)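 PANC-1 cells with stable lentiviral shRNA knockdown of SRC-3 or control shRNA; SRC-3 levels checked by western blot. Cells treated with a dose series for 72 h and viability read by MTT.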

[5] = test system: MDA-MB-468; experiment: Cytotoxicity against human MDA-MB-468 cells assessed as inhibition of cell growth incubated for 72 hrs by MTT assay; assay type: functional, cell-based; settings: MDA-MB-468, 72 h
Procedure, shortened: (§3)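 Cells seeded and grown to 70–80% confluence, then exposed for 72 h to a titration series (0.2–1000 nM). Viability read by MTT relative to untreated cells, with 6 replicates per concentration. IC50 fitted with a Hill-slope model.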

[6] = test system: PANC-1; experiment: Cytotoxicity against human PANC-1 cells mediated with siRNA control assessed as inhibition of cell growth incubated for 72 hrs by MTT assay; assay type: functional, cell-based; settings: PANC-1, 72 h; procedure, shortened: as §2
[7] = Clearance in CD-1 mouse at 1 mg/kg,iv administration measured upto 48 hrs by LC-MS/MS analysis; assay type: ADME, organism-based; settings: in vivo
Procedure, shortened: (§4)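 Single intravenous bolus in ICR male mice (n = 3, 6 weeks); dosing solution 0.5 mg/mL in 20% DMSO, 16% PEG, 4% dextrose in PBS. Tail-vein blood (10 μL) taken at 2, 5, 15, 30 min and 1, 2, 4, 8, 24, 48 h. Plasma quantified by LC-MS/MS against a 0.5–1000 ng/mL calibration; parameters from non-compartmental analysis.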

[8] = Antitumor activity against human Panc-1-Luc cells orthotopically xenografted in SCID mouse assessed as reduction in tumor weight at 10 mg/kg,ip administration once daily for 63 days by weighing harvested tumors; settings: time 63 day
[9] = Half life in CD-1 mouse at 10 mg/kg,po administration measured upto 48 hrs by LC-MS/MS analysis; assay type: ADME, organism-based; settings: in vivo
Procedure, shortened: (§5)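 Oral gavage in ICR male mice (n = 3); dosing solution 1 mg/mL in 20% DMSO, 16% PEG, 4% dextrose in PBS. Tail-vein blood (10 μL) taken at 15, 30 min and 1, 2, 4, 8, 24, 48 h. Plasma quantified by LC-MS/MS against a 0.5–1000 ng/mL calibration; parameters from a non-compartmental extravascular model.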

[10] = target: T1, Voltage-gated inwardly rectifying potassium channel KCNH2 (Homo sapiens, UniProt Q12809); experiment: Inhibition of hERG; assay type: toxicity
[11] = Cytotoxicity against CD-1 mouse Primary hepatocyte assessed as inhibition of cell growth incubated for 72 hrs by MTT assay; assay type: toxicity, cell-based; settings: primary hepatocytes
[12] = Drug concentration in CD-1 mouse plasma at 37.7 micromol/kg,ip administration measured after 22 hrs by LC-MS/MS analysis; assay type: ADME, cell-free; settings: dose 37.7 µmol/kg
Procedure, shortened: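 Female CD-1 mice (n = 3) dosed ip at 37.7 μmol/kg. Blood (20 μL) taken at 0.25, 5 and 22 h, processed to plasma, and drug quantified by LC-MS/MS.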

[13] = test system: MDA-MB-468; experiment: Cytotoxicity against human MDA-MB-468 cells assessed as inhibition of cell growth preincubated for 3 to 6 hrs followed by compound washout and incubated for 72 hrs by MTT assay; assay type: functional, cell-based; settings: time 3-6 hrs
Procedure, shortened: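 MDA-MB-468 cells (RPMI 1640, 5% FBS) exposed to compound for varying durations, washed with PBS, then kept in culture to a total of 72 h. Viability read by MTT; EC50 and EC90 determined at each exposure time.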

[14] = test system: PANC-1; experiment: Cytotoxicity against SiRNA mediated SRC-3.1 knockdown human PANC-1 cells assessed as inhibition of cell growth incubated for 72 hrs by MTT assay; assay type: functional, cell-based; settings: PANC-1, 72 h; procedure, shortened: as §2
[15] = target: T1, Voltage-gated inwardly rectifying potassium channel KCNH2; experiment: Inhibition of hERG transfected in HEK293 cells by patch clamp assay; assay type: toxicity, cell-based
[16] = target: T2, Endothelin-1 receptor (Homo sapiens, UniProt P25101); experiment: Antagonist activity at EDNRA (unknown origin) by calcium flux assay; assay type: toxicity; procedure, shortened: as §1
T2 sequence (P25101 whole entry): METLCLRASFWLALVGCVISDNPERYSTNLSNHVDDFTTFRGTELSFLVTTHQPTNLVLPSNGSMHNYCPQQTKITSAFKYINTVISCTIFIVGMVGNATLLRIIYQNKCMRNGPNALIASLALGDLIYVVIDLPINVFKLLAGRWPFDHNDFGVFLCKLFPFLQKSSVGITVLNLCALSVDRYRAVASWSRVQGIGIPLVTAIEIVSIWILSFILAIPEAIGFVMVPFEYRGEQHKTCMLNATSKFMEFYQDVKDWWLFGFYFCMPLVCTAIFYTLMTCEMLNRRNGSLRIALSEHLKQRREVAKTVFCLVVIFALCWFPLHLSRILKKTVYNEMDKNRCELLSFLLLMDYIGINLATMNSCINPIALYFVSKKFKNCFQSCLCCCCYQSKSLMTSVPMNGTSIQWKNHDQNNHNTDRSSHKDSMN

[17] = test system: PANC-1; experiment: Cytotoxicity against human PANC-1 cells assessed as inhibition of cell growth incubated for 72 hrs by MTT assay; assay type: functional, cell-based; settings: PANC-1, 72 h; procedure, shortened: as §3
[18] = test system: MDA-PCa-118b; experiment: Antitumor activity against patient derived MDA-PCa-118b cells xenografted in SCID mouse assessed as reduction in bone metastasis at 10 mg/kg,ip administration measured after 4 weeks by X-ray imaging analysis; assay type: functional, organism-based; settings: Homo sapiens
Procedure, shortened: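 AR-PDX 118b cells (1×10^5) injected via intra-femoral artery in male SCID mice (8–9 weeks). After 2 weeks, 10 mg/kg/day ip or vehicle for 4 weeks (n = 9/group). X-ray imaging every two weeks. At the end, femurs CT-scanned (5 per group) with 3D-reconstruction tumor size, and H&E histology used for tumor/femur area ratio.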

[19] = Tmax in CD-1 mouse at 1 mg/kg,iv administration measured upto 48 hrs by LC-MS/MS analysis; assay type: ADME, organism-based; settings: in vivo
Procedure, shortened: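 Male ICR mice (n=3, 6 weeks) given 1 mg/kg i.v. from a 0.5 mg/mL solution in 20% DMSO/16% PEG/4% dextrose in PBS. Tail-vein blood (10 μL) drawn at 2, 5, 15 and 30 min and at 1, 2, 4, 8, 24 and 48 h. Plasma quantified by LC-MS/MS against 0.5–1000 ng/mL calibration standards with QC samples. Parameters from non-compartmental analysis.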

[20] = AUC (0 to t) in CD-1 mouse at 10 mg/kg,po administration measured upto 48 hrs by LC-MS/MS analysis; assay type: ADME, organism-based; settings: in vivo; procedure, shortened: as §5
[21] = Half life in CD-1 mouse at 1 mg/kg,iv administration measured upto 48 hrs by LC-MS/MS analysis; assay type: ADME, organism-based; settings: in vivo; procedure, shortened: as §4

T1 sequence (Q12809 whole entry): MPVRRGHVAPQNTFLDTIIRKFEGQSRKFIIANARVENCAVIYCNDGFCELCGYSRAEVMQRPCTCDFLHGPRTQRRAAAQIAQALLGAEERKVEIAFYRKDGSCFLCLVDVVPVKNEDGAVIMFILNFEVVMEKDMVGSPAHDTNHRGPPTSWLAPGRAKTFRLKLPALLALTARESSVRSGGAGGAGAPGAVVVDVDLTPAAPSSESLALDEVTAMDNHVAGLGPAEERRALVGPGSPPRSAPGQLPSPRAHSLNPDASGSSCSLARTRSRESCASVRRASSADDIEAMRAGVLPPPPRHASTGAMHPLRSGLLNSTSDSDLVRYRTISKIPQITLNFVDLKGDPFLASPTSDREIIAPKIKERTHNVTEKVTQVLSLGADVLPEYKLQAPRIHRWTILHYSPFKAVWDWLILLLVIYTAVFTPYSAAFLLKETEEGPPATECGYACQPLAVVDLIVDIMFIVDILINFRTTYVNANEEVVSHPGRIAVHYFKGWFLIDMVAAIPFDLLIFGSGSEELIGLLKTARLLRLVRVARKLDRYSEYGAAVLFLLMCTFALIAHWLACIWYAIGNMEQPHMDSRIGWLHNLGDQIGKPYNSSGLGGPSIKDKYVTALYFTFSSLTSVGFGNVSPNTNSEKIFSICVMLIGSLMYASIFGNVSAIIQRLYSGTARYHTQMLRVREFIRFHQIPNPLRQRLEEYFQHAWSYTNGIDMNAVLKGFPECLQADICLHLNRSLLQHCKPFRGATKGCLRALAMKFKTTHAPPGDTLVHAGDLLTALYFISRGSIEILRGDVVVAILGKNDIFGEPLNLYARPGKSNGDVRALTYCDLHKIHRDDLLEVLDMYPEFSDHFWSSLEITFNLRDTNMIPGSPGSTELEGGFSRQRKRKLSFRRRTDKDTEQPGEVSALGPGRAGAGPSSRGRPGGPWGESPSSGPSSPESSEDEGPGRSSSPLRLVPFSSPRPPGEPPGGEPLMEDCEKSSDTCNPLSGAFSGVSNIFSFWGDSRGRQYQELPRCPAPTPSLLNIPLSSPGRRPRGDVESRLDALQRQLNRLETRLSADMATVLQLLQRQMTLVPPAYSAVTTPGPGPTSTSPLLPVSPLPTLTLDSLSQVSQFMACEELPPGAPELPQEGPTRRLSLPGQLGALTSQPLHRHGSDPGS
Chain of 5-hydroxytryptamine receptor 2B (P41595 whole entry): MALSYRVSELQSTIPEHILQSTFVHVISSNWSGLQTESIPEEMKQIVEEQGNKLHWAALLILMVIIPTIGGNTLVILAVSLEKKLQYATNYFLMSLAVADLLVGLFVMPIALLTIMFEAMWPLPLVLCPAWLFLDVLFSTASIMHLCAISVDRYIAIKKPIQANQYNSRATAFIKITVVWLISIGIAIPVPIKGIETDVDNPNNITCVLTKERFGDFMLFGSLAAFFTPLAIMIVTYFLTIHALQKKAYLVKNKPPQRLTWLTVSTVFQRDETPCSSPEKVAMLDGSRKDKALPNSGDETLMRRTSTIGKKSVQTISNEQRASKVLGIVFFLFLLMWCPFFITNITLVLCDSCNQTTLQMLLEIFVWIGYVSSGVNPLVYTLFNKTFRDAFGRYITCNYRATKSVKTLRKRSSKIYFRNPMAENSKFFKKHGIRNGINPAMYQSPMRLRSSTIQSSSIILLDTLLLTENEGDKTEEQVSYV

C/C(=N\N=c1/[nH]c2cc(F)c(F)cc2n1C)c1ccc(F)cn1
F [1]: 24.6% | IC50 [2]: 3.4 nM | IC50 [3]: 4100 nM | IC50 [4]: 119 nM | IC50 [5]: 15 nM | IC50 [6]: 25.2 nM | clearance [7]: 22 mL/min/kg | Activity [8]: 0.22 g | t1/2 [9]: 14.3 h | IC50 [10]: 2700 nM | IC50 at 72 h [11]: > 1000 nM | concentration at 22 h [12]: 47 nM | Activity [13]: Active | IC50 [14]: 147 nM | IC50 [15]: 1130 nM | IC50 [16]: 4000 nM | IC50 [17]: 29 nM | Activity [18]: Active | Tmax [19]: 1.98 min | AUCt [20]: 1719 ng·h/mL | t1/2 [21]: 22.5 h
